# Pf Dd2 growth – inhibitors of Plasmodium falciparum Dd2 growth. 94,000 compounds, 2.3% hits. AID 1159554. activity change, % at 10 µM. P. falciparum Dd2 growth, SYBR Green, 72 h; active compounds read low; in the data active means activity change below about -80%; inconclusive means no clear call, values can overlap the other calls
# GASC1 inh – KDM4C (human) demethylase inhibition; Q9H3R0; GST-KDM4C 2-372, H3K9me3 peptide, LANCE TR-FRET; inhibition, % at 12.5 µM; 96,000 compounds, 0.15% hits;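 active means mean replicate inhibition above about 25%, with at least 55% of replicates also reaching it, limit read from the data, passing the limit was not always enough; inconclusive means only one of those two conditions met; inactive means neither condition met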
# Target sequence (Q9H3R0 2-372 limits assumed): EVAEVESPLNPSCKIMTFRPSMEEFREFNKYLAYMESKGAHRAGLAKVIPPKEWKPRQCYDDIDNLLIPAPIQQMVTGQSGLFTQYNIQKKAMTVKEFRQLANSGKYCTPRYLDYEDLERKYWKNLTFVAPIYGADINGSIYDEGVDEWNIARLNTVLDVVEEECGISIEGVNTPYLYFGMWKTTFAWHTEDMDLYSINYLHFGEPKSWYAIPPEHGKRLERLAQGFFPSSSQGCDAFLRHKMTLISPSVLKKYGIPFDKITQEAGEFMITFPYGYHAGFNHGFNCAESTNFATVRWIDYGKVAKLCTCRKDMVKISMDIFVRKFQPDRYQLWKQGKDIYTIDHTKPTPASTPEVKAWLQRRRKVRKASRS
#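 reagent = H3K9me3 peptide substrate, Fe(II), 2-oxoglutarate | system = GST-tagged GASC-1 (JMJD2C) catalytic fragment, aa 2-372 | amount = enzyme final amount 10 nM | read-out = Fall in 671/618 emission ratio as inhibition | medium = HEPES buffer, pH 7.5, plus ascorbate | schedule = 30 min reaction, 60 min detection, RT | measured by = LANCE TR-FRET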
# IDH1 R132H inh – blocks human IDH1 R132H reductase activity | 70,000 compounds, 0.18% hits | inhibition, % at 10 µM | diaphorase/resazurin fluorescence, 60 min | O75874; in the data active means inhibition above about 34%; inconclusive means no clear call, values can overlap the other calls; inactive means below about 11%;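 further: 0% = DMSO and 100% = no enzyme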
# T cruzi growth-1 – blocks T. cruzi growth in NIH3T3 culture; T. cruzi beta-gal in NIH3T3, GalScreen luminescence, 90 h; inhibition, % at 8.34 µM; 77,000 compounds, 5.9% hits;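 active means mean inhibition above about 93%, with at least 55% of replicates each passing it, limit read from the data, passing the limit was not always enough; inconclusive means only one of those two conditions holds; inactive means neither condition holds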
# T cruzi growth-2 – inhibitors of T. cruzi proliferation; shares compounds with T cruzi growth-1; T. cruzi beta-gal in NIH3T3, GalScreen luminescence, 90 h; inhibition, % at 8.35 µM; 5,600 compounds, 72% hits;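 active means mean replicate inhibition above about 95% and at least 55% of replicates individually reaching it, limit read from the data; inconclusive means only one of the two criteria is met; inactive means neither criterion is met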
# T cruzi growth-3 – Trypanosoma cruzi proliferation inhibition; shares compounds with T cruzi growth-1; inhibition, % at 2.09 µM; T. cruzi beta-gal in NIH3T3, GalScreen luminescence, 90 h; 5,600 compounds, 21% hits;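 active means mean inhibition above about 95%, with at least 55% of replicates also reaching it, limit read from the data; inconclusive means meets just one of the two conditions; inactive means meets neither condition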;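 further: plate controls were neutral control median for no effect and positive control median for full effect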
# NIH3T3 tox – kills mouse NIH/3T3 fibroblasts; shares compounds with T cruzi growth-1; NIH/3T3 viability, CellTiter-Glo ATP luminescence, 90 h; cytotoxicity (signal decrease), % at 8.35 µM; 5,600 compounds, 14% hits; AID 651742;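 active means mean signal decrease across replicates above about 35% based on untreated-well scatter, with enough replicates individually passing, limit read from the data; inconclusive means no rule stated though some were filed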;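 further: 0% = median of neutral control wells and 100% = median of positive control wells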
# 3T3 cytotox 2 – cytotoxicity in mouse NIH/3T3 fibroblasts; 5,600 compounds, 56% hits; inhibition, % at 24.9 µM; NIH/3T3 viability, CellTiter-Glo ATP luminescence, 90 h; shares compounds with T cruzi growth-1;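 active means mean loss of cell viability signal at or above a set limit, and enough replicates individually reaching it; inconclusive means meets only the mean limit or only the replicate share; inactive means meets neither condition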;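 further: 0% = median of neutral control wells and 100% = median of positive control wells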
# * marks the source's active call; other numbers are inactive results; ? = inconclusive; . = not tested or not shown. An excerpt weighted towards active compounds, which were near 5.8% of everything screened.
SMILES,Pf Dd2 growth,GASC1 inh,IDH1 R132H inh,T cruzi growth-1,T cruzi growth-2,T cruzi growth-3,NIH3T3 tox,3T3 cytotox 2
COc1ccc(S(=O)(=O)N(C)CC(=O)Nc2cc(C)ccc2C)cc1C,.,.,-1,.,.,.,.,.
O=S(=O)(c1ccccc1)N1CCCCN2[C@@H](CO)[C@@H](c3ccc(C#Cc4cccnc4)cc3)[C@@H]2C1,-44,3,.,113*,112*,107*,-15,91*
Cc1cc(OCC(=O)Nc2ccccc2N2CCN(C)CC2)cc(C)c1Cl,.,.,0,.,.,.,.,.
Cc1ccc(S(=O)(=O)N(C)C[C@H]2Oc3cc(C#Cc4ccncc4)ccc3S(=O)(=O)N([C@H](C)CO)C[C@H]2C)cc1,-77,-16,1,78,.,.,.,.
N#C[C@@H]1[C@@H](c2ccc(/C=C/c3ccccc3)cc2)[C@@H](CO)N1C(=O)C1CCCCC1,-24,0,.,102*,?,58,5,26
CC(C)C#Cc1ccc2c(c1)O[C@H](CN(C)C(=O)c1cccc(F)c1)[C@@H](C)CN([C@H](C)CO)S2(=O)=O,-60,0,-3,?,106*,71,13,?
C[C@H](CO)N1C[C@H](C)[C@@H](CN(C)C(=O)CCN2CCCCC2)Oc2ncc(C#Cc3ccccc3)cc2C1=O,-66,1,-3,29,.,.,.,.
Cc1ccc(S(=O)(=O)N(C)C[C@H]2OCCCC[C@@H](C)Oc3ccc(NC(=O)C4CCCCC4)cc3C(=O)N([C@H](C)CO)C[C@@H]2C)cc1,-55,2,.,0,.,.,.,.
C[C@H]1CN([C@@H](C)CO)S(=O)(=O)c2ccc(C#Cc3ccccc3)cc2O[C@@H]1CN(C)C(=O)Nc1ccc2c(c1)OCO2,-53,-1,0,131*,106*,75,20,13
Cc1noc(C)c1NC(=O)Nc1ccc2c(c1)C(=O)N(C)[C@@H]1CC[C@@H](CC(=O)N[C@H]3CCN(Cc4ccccc4)C3)O[C@H]1CO2,8,2,.,102*,17,-25,-1,-1
CN(C)CC#Cc1ccc([C@@H]2[C@@H](CO)N3CCCCN(C(=O)Nc4cc(F)ccc4F)C[C@H]23)cc1,-4,4,.,100*,?,45,8,28*
COc1ccc(C#Cc2cnc3c(c2)C(=O)N([C@H](C)CO)C[C@H](C)[C@H](CN(C)S(C)(=O)=O)O3)cc1OC,-28,0,-2,31,.,.,.,.
C[C@@H]1CCCCO[C@@H](CN(C)C(=O)Nc2ccc(C(F)(F)F)cc2)[C@@H](C)CN([C@H](C)CO)C(=O)c2cc(NC(=O)Nc3cccc4ccccc34)ccc2O1,-22,0,-1,.,.,.,.,.
COc1ccc(NC(=O)C(C)N(c2cc(C)cc(C)c2)S(C)(=O)=O)c(OC)c1 (stereo not given),.,.,0,.,.,.,.,.
C/C=C/c1ccc2c(c1)O[C@H](CN(C)C(=O)Nc1cc(F)ccc1F)[C@@H](C)CN([C@H](C)CO)S2(=O)=O,-33,-2,3,28,.,.,.,.
O=C(Nc1cccc(F)c1)N1CCCCN2[C@H](CO)[C@H](c3ccc(-c4ccncc4)cc3)[C@H]2C1,-65,-1,.,105*,112*,54,1,53*
O=C(CCCCCC(=O)N/N=C/c1cc(Br)cs1)NO,.,.,0,.,.,.,.,.
C[C@H]1CN([C@@H](C)CO)S(=O)(=O)c2ccc(C#CCN(C)C)cc2O[C@@H]1CN(C)C(=O)C1CCC1,1,-1,.,105*,106*,95,3,-9
Cc1ccc(-c2ccc([C@H]3[C@H]4CN(S(=O)(=O)c5cccc(C)c5)CCCCN4[C@H]3CO)cc2)cc1,-2,.,.,86,.,.,.,.
Cc1nn(Cc2c(Cl)cccc2Cl)c(C)c1NC(=O)c1noc2c1CC(C(C)(C)C)CC2 (stereo not given),.,.,0,.,.,.,.,.
O=C(C[C@@H]1CC[C@@H](NS(=O)(=O)c2ccc(F)cc2)[C@H](CO)O1)N1CCc2ccccc2C1,14,0,0,104*,0,9,-15,7
C[C@H]1CN([C@@H](C)CO)C(=O)c2cccc(N(C)C)c2O[C@@H]1CN(C)Cc1ccc(C(F)(F)F)cc1,-50,3,-3,103*,45,36,10,66*
CC(C)C#Cc1ccc2c(c1)O[C@H](CN(C)C(=O)c1cccc(F)c1)[C@H](C)CN([C@H](C)CO)S2(=O)=O,-53,-2,0,111*,104*,52,22,39*
O=C(C1CCCC1)N1CCCCN2[C@H](CO)[C@H](c3ccc(-c4cccc(F)c4)cc3)[C@H]2C1,-30,.,.,118*,108*,75,8,102*
Cc1cc(O)c2c(c1)C(=O)c1cc(OC3OC(COC(=O)CC(=O)O)C(O)C(O)C3O)cc(O)c1C2=O (stereo not given),.,.,-2,.,.,.,.,.
SMILES,Pf Dd2 growth,GASC1 inh,IDH1 R132H inh,T cruzi growth-1,T cruzi growth-2,T cruzi growth-3,NIH3T3 tox,3T3 cytotox 2
C[C@@H]1CN([C@H](C)CO)C(=O)c2cccc(NC(=O)c3ccncc3)c2O[C@H]1CN(C)Cc1ccc2c(c1)OCO2,-7,-2,3,98*,91,74,23,25
Cc1ccccc1S(=O)(=O)N(C)C[C@@H]1OCc2ccccc2-c2ccccc2C(=O)N([C@H](C)CO)C[C@@H]1C,-39,3,-5,?,83,16,-9,16
C[C@@H]1CN([C@@H](C)CO)C(=O)c2c(c3ccccc3n2C)-c2ccccc2CO[C@@H]1CN(C)C(=O)N[C@H](C)c1ccccc1,-22,-1,0,36,.,.,.,.
C[C@@H]1CN([C@@H](C)CO)S(=O)(=O)c2ccc(-c3cccc(C#N)c3)cc2O[C@@H]1CN(C)C(=O)Nc1ccccc1F,-33,0,.,110*,97*,88,48*,68*
CN(C)c1ccc2c(c1)[C@@H]1C[C@@H](CC(=O)NCc3ccc(Oc4ccccc4)cc3)O[C@H](CO)[C@@H]1O2,-35,.,-1,52,.,.,.,.
O=C(C[C@@H]1CC[C@@H]2[C@H](COC[C@H](O)CN2CC2CCCCC2)O1)NCc1ccc(F)cc1,.,0,.,?,31,-19,-6,16
C/C=C/c1ccc([C@H]2[C@H](CO)N3CCCCN(S(=O)(=O)c4ccc(F)cc4)C[C@@H]23)cc1,1,0,.,111*,108*,57,22,102*
COc1ccc(S(=O)(=O)Nc2ccc3c(c2)C(=O)N([C@H](C)CO)C[C@H](C)[C@H](CN(C)S(=O)(=O)c2ccc(OC)cc2)OCCCC[C@H](C)O3)cc1,-58,0,0,100*,109*,64,2,9
COc1ccc(-c2nnc(SCC(=O)Nc3cc(Cl)c(Cl)cc3Cl)n2C)cc1,.,.,0,.,.,.,.,.
COc1ccc(NC(=C(C#N)C#N)C(F)(F)C(F)(F)F)cc1,.,.,1,.,.,.,.,.
COC(=O)c1c(NC(=O)c2ccc(N(C)S(=O)(=O)c3ccccc3)cc2)sc2c1CCCC2,.,.,0,.,.,.,.,.
CNC[C@@H]1Oc2cc(C#Cc3ccccn3)ccc2S(=O)(=O)N([C@@H](C)CO)C[C@H]1C,-43,-3,-1,105*,107*,73,-36,-22

# High-throughput results from PubChem BioAssay.
